Data from ChEMBL document CHEMBL1142953, “Calcitonin gene-related peptide analogues with aza and indolizidinone amino acid residues reveal conformational requirements for antagonist activity at the human calcitonin gene-related peptide 1 receptor” (J Med Chem, 2007).
Active and inactive are the calls of the source. The calls are words filed in the database; no cut-off is given here.

Key:
Assay type in all cases: functional, cell-based
[1] = target: Calcitonin gene-related peptide type 1 receptor (Homo sapiens) (UniProt Q16602); experiment: (§1) Antagonist activity against human CGRP1 expressed in HEK293 cells assessed as inhibition of human alpha-CGRP-promoted cAMP production; parameters: concentration or dose not given beside the values; details: concentration not given here
Sequence of Calcitonin gene-related peptide type 1 receptor (Homo sapiens) (Q16602 whole entry): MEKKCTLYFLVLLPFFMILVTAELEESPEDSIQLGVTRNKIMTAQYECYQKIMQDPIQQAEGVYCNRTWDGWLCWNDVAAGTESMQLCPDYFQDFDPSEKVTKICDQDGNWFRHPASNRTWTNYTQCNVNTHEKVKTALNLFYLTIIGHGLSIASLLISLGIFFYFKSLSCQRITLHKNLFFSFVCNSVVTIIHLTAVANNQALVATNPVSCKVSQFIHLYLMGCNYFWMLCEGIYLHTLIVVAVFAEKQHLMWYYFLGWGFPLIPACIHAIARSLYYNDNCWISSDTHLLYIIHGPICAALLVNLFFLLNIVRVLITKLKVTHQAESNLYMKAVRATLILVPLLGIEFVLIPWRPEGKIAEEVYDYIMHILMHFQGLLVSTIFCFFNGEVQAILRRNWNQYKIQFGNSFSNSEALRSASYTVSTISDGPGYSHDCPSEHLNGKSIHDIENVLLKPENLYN
Outline: (§2)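 HEK293 cells stably expressing CRLR, seeded at 5000 cells/well. Cells preincubated with peptide analogues for 15 min at 37 °C, then stimulated with 0.5 nM α-CGRP for 15 min at 37 °C. cAMP measured with a fluorescence-based kit. Peptides tested up to 100 µM. At least three independent experiments in triplicate, analysed by nonlinear curve fitting; mean ± SEM.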

[2] = target: Calcitonin gene-related peptide type 1 receptor (Homo sapiens, UniProt O60894+Q16602); experiment: as §1; outline: as §2
Sequence of Calcitonin gene-related peptide type 1 receptor (Q16602 whole entry, one chain of several): as the sequence (Q16602 whole entry) above

[3] = target: Calcitonin gene-related peptide type 1 receptor (Homo sapiens) (UniProt Q16602); experiment: Partial agonist activity at human CGRP1 expressed in HEK293 cells assessed by measuring cAMP production upto 1 uM
Outline: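 HEK293 cells stably expressing CRLR were exposed to CGRP27-37 analogues up to 1 µM without α-CGRP. cAMP production was measured with a fluorescence-based kit as the read-out.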

With CC(C)[C@H](NC(=O)[C@H](CC(=O)O)NC(=O)[C@@H](NC(=O)[C@@H]1CCCN1C(=O)[C@@H](NC(=O)[C@@H](N)Cc1ccccc1)C(C)C)[C@@H](C)O)C(=O)N[C@H]1CC[C@H]2CC[C@@H](C(=O)N[C@@H](Cc3ccccc3)C(=O)N[C@@H](C)C(=O)N[C@@H](Cc3ccccc3)C(N)=O)N2C1=O the inhibition [1] was 70%, the IC50 [2] was 0.107 µM and the Activity [3] was “inactive”.
